The text below walks through data of ChEMBL document CHEMBL5252513, “Identification of a Benzoisoxazoloazepine Inhibitor (CPI-0610) of the Bromodomain and Extra-Terminal (BET) Family as a Candidate for Human Clinical Trials” (J Med Chem, 2016).

The nature of data set [1]: Toxicity in rat assessed as mild to moderate hyperglycemia at 2 to 20 mg/kg,po QD consecutive for 14 days followed by 2 weeks recovery period. Format: organism-based. The conditions noted are these: in vivo, 336 h, dose 2-20 mg/kg, time 14 day. The essentials: (§1)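 Oral suspension given once daily for 14 consecutive days (rat 2, 6, 20 mg/kg; dog 2, 4, 6 mg/kg) in dose range-finding and GLP repeat-dose studies, GLP arms with an added 2-week recovery period; histopathology and clinical pathology findings recorded.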

Data set [2] can be described thus: Toxicity in dog assessed as degeneration of testicular seminiferous epithelium at 2 to 6 mg/kg,po QD consecutive for 14 days followed by 2 weeks recovery period. The conditions noted are these: in vivo, 336 h, dose 2-6 mg/kg, time 14 day. Format: organism-based, Canis lupus familiaris. The essentials:
as §1

Data set [3] deals with Histone acetyltransferase KAT2B (Homo sapiens, UniProt Q92831). The data set is described as follows: Displacement of biotinylated JQ1 from PCAF bromodomain (unknown origin) incubated for 20 mins by AlphaLISA assay. Background: Alpha assays give light when donor and acceptor beads are brought close together.
Data set [4] in a line: Total clearance in rat at 1 mg/kg,iv. The conditions noted are these: in vivo. Format: ADME, organism-based.
The nature of data set [5]: Toxicity in rat assessed as lymphoid depletion at 2 to 20 mg/kg,po QD consecutive for 14 days followed by 2 weeks recovery period. Format: organism-based. As to conditions: in vivo, 336 h, dose 2-20 mg/kg, time 14 day. The gist of the method: as §1
Data set [6] addresses T1, Bromodomain-containing protein 9 (Homo sapiens, UniProt Q9H8M2).
T1 sequence (Q9H8M2 whole entry): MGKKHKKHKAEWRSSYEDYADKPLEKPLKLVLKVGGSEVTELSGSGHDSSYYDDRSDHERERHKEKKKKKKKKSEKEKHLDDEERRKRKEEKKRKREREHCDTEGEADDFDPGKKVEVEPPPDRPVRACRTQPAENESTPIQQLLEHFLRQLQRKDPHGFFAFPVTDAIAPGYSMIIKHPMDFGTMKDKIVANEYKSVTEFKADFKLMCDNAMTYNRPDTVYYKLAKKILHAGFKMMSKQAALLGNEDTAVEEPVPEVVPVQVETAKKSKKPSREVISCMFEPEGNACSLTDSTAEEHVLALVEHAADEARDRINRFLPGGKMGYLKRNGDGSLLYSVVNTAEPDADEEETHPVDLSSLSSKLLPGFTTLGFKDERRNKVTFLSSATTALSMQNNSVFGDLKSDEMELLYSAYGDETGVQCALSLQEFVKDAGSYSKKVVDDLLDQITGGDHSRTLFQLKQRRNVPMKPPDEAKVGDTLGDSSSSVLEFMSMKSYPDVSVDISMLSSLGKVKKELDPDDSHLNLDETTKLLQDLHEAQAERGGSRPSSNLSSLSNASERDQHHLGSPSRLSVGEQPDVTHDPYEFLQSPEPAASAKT
In words: Binding affinity to BRD9 bromodomain (unknown origin) incubated for 60 mins by TR-FRET assay. On the technique in general: In TR-FRET formats the signal depends on donor and acceptor labels being close together.

The target in data set [7] is T2, Peregrin (Homo sapiens, UniProt P55201).
T2 sequence (P55201 whole entry): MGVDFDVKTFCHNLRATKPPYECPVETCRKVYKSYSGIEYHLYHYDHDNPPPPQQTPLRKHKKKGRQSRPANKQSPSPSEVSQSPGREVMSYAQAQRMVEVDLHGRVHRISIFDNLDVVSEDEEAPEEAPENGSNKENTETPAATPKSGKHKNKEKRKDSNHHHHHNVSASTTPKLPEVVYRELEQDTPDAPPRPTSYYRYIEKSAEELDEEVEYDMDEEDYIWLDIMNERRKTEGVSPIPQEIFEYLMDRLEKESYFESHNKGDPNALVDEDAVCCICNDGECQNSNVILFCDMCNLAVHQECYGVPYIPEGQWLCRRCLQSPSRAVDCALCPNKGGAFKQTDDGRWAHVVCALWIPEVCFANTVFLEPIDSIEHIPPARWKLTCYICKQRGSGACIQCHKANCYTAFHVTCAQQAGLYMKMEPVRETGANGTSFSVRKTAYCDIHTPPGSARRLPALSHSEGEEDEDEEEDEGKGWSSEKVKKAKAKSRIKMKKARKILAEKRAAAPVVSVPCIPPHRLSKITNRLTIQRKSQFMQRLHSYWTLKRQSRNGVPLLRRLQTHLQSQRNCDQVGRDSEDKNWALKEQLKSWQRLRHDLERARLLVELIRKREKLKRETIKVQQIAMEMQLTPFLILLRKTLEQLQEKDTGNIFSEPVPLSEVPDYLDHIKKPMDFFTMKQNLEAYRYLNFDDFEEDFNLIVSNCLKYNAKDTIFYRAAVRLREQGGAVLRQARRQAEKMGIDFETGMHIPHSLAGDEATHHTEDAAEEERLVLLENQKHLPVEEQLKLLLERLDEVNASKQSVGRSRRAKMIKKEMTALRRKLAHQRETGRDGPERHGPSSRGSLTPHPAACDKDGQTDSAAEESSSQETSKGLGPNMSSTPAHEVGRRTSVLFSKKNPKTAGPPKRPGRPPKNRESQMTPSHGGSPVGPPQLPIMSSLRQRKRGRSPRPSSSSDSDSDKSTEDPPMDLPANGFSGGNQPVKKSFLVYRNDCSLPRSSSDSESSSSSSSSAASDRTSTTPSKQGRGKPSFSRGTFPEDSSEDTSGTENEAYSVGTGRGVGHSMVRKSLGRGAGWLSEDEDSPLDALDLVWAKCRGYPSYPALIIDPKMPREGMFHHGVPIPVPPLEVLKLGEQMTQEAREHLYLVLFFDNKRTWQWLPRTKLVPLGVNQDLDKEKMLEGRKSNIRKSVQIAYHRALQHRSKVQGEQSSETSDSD
In words: Displacement of biotinylated JQ1 from BRPF1 bromodomain (unknown origin) incubated for 20 mins by AlphaLISA assay.

Data set [8] is described as follows: Tmax in rat at 5 mg/kg,po. Format: ADME, organism-based. The conditions noted are these: in vivo.
Data set [9] is described as follows: Unbound clearance in dog at 0.5 mg/kg,iv. As to conditions: in vivo. It is filed as ADME, organism-based, Canis lupus familiaris.
Another data set deals with CREB-binding protein (Homo sapiens, UniProt Q92793). The data set is described as follows: Displacement of biotinylated JQ1 from CBP bromodomain (unknown origin) incubated for 20 mins by AlphaLISA assay.
Data set [10] can be described thus: Toxicity against BALB/c mouse plasma xenografted with human MV4-11 cells assessed as body weight loss at 60 mg/kg,po QD for 28 days. It is filed as organism-based. The conditions noted are these: in vivo, 672 h, time 28 day. The essentials:
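Body weight change (%) followed in MV-4-11 AML mouse xenograft during 28 days of oral single-agent dosing (30 mg/kg once or twice daily, 60 mg/kg once daily), vehicle PO BID as control.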
Background: In xenograft studies the graft and the host belong to different species.

Data set [11] in a line: Clearance in dog assessed as liver blood flow at 0.5 mg/kg,iv. Format: ADME, organism-based, Canis lupus familiaris. The conditions noted are these: in vivo.
Data set [12] has as its target SWI/SNF-related matrix-associated actin-dependent regulator of chromatin subfamily A member 4 (Homo sapiens, UniProt P51532). In words: Displacement of biotinylated JQ1 from BRG1 bromodomain (unknown origin) incubated for 20 mins by AlphaLISA assay.
A short description of data set [13]: Protein binding in human plasma. Format: ADME, cell-free. The conditions noted are these: read-out: PPB (converted).
Data set [14] has as its target T2, Peregrin. The data set is described as follows: Binding affinity to BRPF1 bromodomain (unknown origin) incubated for 60 mins by TR-FRET assay.
The nature of data set [15]: Half life in human patient with progression lymphoma at 300 mg,po QD consecutively for 14 days. Format: ADME. As to conditions: in vivo, time 14 day.
A short description of data set [16]: Unbound AUC in mouse at 10 mg/kg,sc. Format: ADME, organism-based. The conditions noted are these: in vivo.
The subject of a further data set is Cytochrome P450. In words: Inhibition of CYP450 (unknown origin) at 10 uM. It is filed as ADME, protein assay. As to conditions: human. The gist of the method:
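Cytochrome P450 activity tested with compound at 10 µM against a number of common isoforms; time-dependent inhibition also assessed.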

Molecules are shown by their SMILES.

Chain of SWI/SNF-related matrix-associated actin-dependent regulator of chromatin subfamily A member 4 (P51532 whole entry): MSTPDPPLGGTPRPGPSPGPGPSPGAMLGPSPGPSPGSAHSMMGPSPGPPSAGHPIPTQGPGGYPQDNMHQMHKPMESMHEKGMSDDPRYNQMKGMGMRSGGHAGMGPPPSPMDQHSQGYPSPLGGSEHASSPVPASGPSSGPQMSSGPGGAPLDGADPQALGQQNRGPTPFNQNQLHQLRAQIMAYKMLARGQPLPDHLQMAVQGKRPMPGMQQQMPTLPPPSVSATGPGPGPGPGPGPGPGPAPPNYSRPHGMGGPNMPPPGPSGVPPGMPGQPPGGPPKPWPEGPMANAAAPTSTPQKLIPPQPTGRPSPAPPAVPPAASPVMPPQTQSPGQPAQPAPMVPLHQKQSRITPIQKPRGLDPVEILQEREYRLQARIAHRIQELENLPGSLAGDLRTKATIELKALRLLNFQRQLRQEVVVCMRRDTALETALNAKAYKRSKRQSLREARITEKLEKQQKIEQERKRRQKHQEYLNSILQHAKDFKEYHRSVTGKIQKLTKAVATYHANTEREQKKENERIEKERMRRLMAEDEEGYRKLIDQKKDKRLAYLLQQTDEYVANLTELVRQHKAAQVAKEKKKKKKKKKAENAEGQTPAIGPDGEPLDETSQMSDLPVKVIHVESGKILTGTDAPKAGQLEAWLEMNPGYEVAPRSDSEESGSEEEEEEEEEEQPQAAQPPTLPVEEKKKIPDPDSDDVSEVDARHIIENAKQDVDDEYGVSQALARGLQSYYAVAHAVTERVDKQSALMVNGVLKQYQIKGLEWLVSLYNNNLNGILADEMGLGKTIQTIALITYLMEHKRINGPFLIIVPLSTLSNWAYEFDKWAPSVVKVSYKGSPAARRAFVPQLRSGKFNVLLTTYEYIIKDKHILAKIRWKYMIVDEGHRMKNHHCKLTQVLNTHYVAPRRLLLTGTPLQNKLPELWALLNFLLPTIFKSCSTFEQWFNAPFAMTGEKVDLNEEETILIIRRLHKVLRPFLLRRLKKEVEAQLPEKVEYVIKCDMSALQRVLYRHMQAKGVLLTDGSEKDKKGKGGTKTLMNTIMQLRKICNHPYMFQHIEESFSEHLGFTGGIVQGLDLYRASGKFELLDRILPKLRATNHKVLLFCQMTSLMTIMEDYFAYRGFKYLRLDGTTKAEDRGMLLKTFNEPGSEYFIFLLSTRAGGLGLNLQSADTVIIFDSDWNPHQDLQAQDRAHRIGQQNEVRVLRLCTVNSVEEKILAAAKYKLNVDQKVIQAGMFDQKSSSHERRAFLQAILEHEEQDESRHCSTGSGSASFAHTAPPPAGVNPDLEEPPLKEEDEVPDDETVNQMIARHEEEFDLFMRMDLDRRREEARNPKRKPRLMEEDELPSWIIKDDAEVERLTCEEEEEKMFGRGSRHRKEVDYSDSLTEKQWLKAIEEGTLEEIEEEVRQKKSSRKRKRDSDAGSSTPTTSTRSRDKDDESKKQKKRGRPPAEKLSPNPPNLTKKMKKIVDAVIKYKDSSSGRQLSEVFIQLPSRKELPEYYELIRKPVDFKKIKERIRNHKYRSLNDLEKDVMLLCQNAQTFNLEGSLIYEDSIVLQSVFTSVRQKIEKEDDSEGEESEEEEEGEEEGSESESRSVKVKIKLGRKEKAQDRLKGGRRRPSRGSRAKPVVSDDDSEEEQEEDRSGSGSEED
Chain of CREB-binding protein (Q92793 whole entry): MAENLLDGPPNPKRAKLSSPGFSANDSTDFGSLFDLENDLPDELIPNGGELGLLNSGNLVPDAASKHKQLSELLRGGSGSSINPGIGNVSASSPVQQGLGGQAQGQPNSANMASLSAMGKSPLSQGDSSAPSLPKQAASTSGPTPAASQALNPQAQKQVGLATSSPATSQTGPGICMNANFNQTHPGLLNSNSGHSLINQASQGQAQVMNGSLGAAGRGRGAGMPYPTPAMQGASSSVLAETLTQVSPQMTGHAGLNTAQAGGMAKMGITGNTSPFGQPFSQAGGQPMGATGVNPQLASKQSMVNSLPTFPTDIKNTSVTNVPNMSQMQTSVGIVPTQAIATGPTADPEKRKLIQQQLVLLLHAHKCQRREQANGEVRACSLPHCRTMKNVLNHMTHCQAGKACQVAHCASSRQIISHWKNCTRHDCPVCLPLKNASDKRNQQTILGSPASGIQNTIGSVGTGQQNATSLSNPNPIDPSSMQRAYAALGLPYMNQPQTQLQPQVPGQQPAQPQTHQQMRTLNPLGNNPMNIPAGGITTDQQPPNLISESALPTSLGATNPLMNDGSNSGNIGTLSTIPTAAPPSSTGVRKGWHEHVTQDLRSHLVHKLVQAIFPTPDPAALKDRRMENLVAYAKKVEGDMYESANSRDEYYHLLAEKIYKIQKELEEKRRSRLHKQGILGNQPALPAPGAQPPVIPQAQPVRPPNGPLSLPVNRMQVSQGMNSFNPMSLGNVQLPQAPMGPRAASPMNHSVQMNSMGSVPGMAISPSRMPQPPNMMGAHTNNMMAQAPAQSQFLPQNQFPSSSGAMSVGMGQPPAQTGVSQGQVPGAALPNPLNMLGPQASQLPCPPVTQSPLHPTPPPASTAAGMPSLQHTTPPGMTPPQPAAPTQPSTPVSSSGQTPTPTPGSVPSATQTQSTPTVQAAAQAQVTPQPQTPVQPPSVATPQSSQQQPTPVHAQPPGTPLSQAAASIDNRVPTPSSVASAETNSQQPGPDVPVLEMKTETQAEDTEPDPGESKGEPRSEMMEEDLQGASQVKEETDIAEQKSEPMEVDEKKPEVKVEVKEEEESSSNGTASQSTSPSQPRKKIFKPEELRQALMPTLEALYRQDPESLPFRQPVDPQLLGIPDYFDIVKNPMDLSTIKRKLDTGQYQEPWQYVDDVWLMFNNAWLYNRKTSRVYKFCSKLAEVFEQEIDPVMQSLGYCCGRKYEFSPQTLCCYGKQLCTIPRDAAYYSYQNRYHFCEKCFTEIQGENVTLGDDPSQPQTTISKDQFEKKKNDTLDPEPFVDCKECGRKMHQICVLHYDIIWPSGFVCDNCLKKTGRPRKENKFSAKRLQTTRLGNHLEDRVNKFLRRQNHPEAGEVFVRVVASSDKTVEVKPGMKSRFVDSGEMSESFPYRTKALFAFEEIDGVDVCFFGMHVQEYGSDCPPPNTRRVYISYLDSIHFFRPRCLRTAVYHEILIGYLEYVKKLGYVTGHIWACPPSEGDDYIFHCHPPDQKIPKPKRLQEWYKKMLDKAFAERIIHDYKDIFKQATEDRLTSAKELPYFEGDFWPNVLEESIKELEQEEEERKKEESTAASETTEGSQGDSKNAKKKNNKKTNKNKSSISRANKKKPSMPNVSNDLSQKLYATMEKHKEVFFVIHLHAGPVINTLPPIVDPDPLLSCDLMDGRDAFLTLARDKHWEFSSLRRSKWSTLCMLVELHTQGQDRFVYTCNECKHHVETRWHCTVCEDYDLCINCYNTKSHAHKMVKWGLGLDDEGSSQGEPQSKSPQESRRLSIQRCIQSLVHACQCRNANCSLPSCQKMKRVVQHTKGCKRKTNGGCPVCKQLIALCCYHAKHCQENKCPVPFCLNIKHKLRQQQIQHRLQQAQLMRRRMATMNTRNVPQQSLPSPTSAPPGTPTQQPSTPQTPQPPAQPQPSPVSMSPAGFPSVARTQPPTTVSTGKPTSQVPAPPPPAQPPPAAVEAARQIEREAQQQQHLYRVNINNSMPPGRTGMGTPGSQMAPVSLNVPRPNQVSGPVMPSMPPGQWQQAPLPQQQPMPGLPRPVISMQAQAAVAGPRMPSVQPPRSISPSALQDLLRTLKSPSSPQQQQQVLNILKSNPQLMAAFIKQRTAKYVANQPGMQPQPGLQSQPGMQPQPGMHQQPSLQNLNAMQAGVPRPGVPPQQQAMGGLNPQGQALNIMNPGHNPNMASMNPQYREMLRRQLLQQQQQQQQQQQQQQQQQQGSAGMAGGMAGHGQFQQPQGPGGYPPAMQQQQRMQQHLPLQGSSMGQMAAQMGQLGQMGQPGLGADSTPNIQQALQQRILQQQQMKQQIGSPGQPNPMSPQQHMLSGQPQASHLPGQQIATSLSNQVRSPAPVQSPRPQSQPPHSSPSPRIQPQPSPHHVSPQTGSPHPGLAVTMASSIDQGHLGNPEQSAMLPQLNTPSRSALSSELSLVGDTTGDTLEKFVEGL
Chain of Histone acetyltransferase KAT2B (Q92831 whole entry): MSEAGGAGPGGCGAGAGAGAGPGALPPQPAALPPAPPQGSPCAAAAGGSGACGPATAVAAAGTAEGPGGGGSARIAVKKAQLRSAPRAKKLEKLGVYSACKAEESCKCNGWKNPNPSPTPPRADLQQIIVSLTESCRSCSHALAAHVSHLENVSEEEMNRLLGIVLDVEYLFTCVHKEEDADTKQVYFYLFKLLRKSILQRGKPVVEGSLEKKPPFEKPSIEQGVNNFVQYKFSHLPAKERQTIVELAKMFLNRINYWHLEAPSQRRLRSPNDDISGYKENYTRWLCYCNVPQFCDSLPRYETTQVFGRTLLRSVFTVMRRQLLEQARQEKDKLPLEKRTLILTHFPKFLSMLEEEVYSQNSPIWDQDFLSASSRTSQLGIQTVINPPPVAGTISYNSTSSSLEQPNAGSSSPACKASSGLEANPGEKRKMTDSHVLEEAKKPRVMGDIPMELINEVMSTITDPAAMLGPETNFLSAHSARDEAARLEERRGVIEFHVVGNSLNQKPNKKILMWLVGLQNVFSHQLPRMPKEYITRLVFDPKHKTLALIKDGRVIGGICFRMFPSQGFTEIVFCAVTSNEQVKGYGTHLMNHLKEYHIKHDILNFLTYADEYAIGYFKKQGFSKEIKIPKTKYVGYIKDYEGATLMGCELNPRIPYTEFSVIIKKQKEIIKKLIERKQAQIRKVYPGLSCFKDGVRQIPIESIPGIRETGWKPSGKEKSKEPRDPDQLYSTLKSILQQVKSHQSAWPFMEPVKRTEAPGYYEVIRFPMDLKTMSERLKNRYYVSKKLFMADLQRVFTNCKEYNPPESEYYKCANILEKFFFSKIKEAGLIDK

As to `Cc1noc2c1-c1ccccc1C(c1ccc(Cl)cc1)=N[C@H]2CC(N)=O` [PELABRESIB], the Activity entry was “Toxic” in [1], “Toxic” in data set [2], “Toxic” in data set [5] and “Non-Toxic” in data set [10]. In addition, the IC50 was above 20 µM in data set [3]; above 80 µM in [6]; above 20 µM at Peregrin [7]; above 20 µM on CREB-binding protein; above 20 µM in data set [12]; above 20 µM on Peregrin [14]. Further, the clearance in [4] was 20 mL/min/kg. The Tmax in [8] stood at 1.2 h. The compound further came in with a CL free in data set [9] of 46.7 mL/min/kg. The QH in data set [11] is given as 6%. The fraction unbound in data set [13] is 0.05. In data set [15], this compound had a half-life of 23 h. Further, the fAUC in data set [16] is 1.5 µM·h. Moreover, the “inhibition (INH)” value with Cytochrome P450 was “Not Active”.

The IC50 is the midpoint of a concentration-inhibition curve. By clearance is commonly meant a measure of how efficiently the substance is removed, as volume per time. A higher clearance goes with efficient removal. In general, Tmax refers to the time from dosing to the highest level. By half-life is commonly meant the time needed for the level to fall by half in the phase considered.
